# Shown is part of a subset that was picked to be rich in hits.
# CHOP inhibitor – CHOP inhibition in unfolded protein response; CHO-K1 CHOP-promoter luciferase, tunicamycin-induced, 15-18 h; inhibition, % at 10 µM; 220,000 tested, 3.8% active; AID 2732;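 active = compounds that reduced the stress-induced luciferase reporter signal by more than about 70% of percent inhibition, limit read from the data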;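 also: 0% = tunicamycin plus vehicle and 100% = wells without tunicamycin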
# XBP1 UPR activ – adaptive UPR (XBP1) activation; CHO-XBP1 luciferase reporter, IRE1-XBP1 UPR activation, luminescence; percent of tunicamycin response, DMSO as zero; activation, % at 20 µM; 330,000 tested, 0.33% active;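 active = versus positive control, 20 µM dose yields 30% or more activation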;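 also: 100% = tunicamycin at 10 µg/mL and 0% = DMSO only wells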
#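 Material: CHO-XBP1 cells stably carrying IRE1-XBP1-driven luciferase reporter / Amount: 1000 cells per well / Compound: 20 µM, 1% DMSO / Times: 6 h treatment, 37 °C / Detection: luciferase luminescence / Measure: % activation of reporter signal versus tunicamycin and DMSO controls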
# p-CIP stab down – lowers stability of the mouse p/CIP coactivator protein | F442A p/CIP-EGFP cells, EGFP fluorescence, 16 h | AID 1984 | Q05BA5 | 290,000 tested, 0.01% active | decrease of EGFP signal, % at 10 µM;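 active = EGFP signal decrease of at least 30% at 10 µM or well 3 SD below plate mean, unless failing retest; inactive = the rest, including hits failing retest or dose response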
# Beta2AR agonist – agonists of human beta-2 adrenergic receptor inducing internalization. AID 504454. Am2.2-beta2AR cells, FAP receptor internalization, flow cytometry. 340,000 tested, 0.43% active. response, % (test concentration not listed). P07550;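 active = response above a set limit, near 3 SD of response in nonfluorescent compounds, cut at about 42% in these data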
# Dynein cargo inh – dynein cargo transport inhibition; 3617.4 mouse cells, GR-EGFP nuclear translocation imaging; test concentration mostly 20 µM; stimulated with dexamethasone, 1 µM; active compounds read low; z-score, hits read low; 220,000 tested, 0.47% active; AID 1381;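 active = plate z-score of nuclear minus cytoplasmic receptor signal below a set negative limit, without overly bright fluorescence or cell loss, cut at about -3.5 in these data, passing the limit was not always enough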;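 also: z-score of nuclear minus cytoplasmic ring GR-EGFP intensity difference per well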
#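 Buffer or medium: tet-free, stripped-serum medium; Also added: dexamethasone, 1.0 µM final; Technique: high-content fluorescence imaging after fixation; Times: 48 h induction, 1 h compound, 30 min dex at 37 °C; Read-out: per-cell GR-EGFP intensity, nucleus versus surrounding cytoplasmic ring, well-averaged.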
# CHOP UPR activ – apoptotic UPR (CHOP) activation; CHO-CHOP luciferase reporter, luminescence; percent of tunicamycin response over DMSO baseline; activation, % at 10 µM; 330,000 tested, 0.34% active;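 active = at 10 µM dose, activation of 40% or more, normalized to positive control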;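 also: 100% = tunicamycin at 10 µg/mL and 0% = DMSO alone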
#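 Assay system: CHO-CHOP cells, stable luciferase reporter of PERK-eIF2a-CHOP signalling / Buffer or medium: F12 plus 10% serum / Compound dosing: one dose, 10 µM in 0.5% DMSO / Times: 6 h compound treatment, 37 °C / Technique: luciferase luminescence / Read-out: % reporter activation, DMSO baseline versus tunicamycin full activation / Benchmarks: tunicamycin and DMSO controls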
# Numbers without * were called inactive; / = no result shown.
SMILES,CHOP inhibitor,XBP1 UPR activ,p-CIP stab down,Beta2AR agonist,Dynein cargo inh,CHOP UPR activ
CC1CC2=C(NC(=S)NC2c2cccc(F)c2)/C(=C/c2cccc(F)c2)C1 (stereo unspecified),86.3*,/,-7.4,3.5,-0.813,/
Fc1ccccc1Nc1nc2c(s1)CCc1ccccc1-2,70.8*,/,-11.3,/,-0.00934,/
O=C(CN1CCN(c2ccccn2)CC1)Nc1ccc([N+](=O)[O-])cc1C(=O)Nc1ccccc1F,/,-4.5,-22.5,4.7,/,3.6
CC1CCCCC1NC(=O)C1CCN(c2c3c(nc4ncnn24)CCC3)CC1 (stereo unspecified),/,-6.6,-4.6,-6.4,/,0.5
CC(c1ccncn1)N(C)C(=O)c1ccc2oc(Cc3ccccc3)nc2c1 (stereo unspecified),/,1.0,-0.6,-3.8,/,-0.3
CC(=O)Nc1c2c3c(cccc3n(C)c1=O)C(=O)c1ccccc1-2,-17.1,-4.5,-17.4,3.9,-0.141,-3.4
Cc1ccc(C2(C)NC(=O)N(CC(=O)Nc3ccc(-c4nc5ccc(C)cc5s4)cc3)C2=O)cc1 (stereo unspecified),73.4*,-0.8,-9.7,7.8,-0.471,1.7
COc1ccccc1/C=C\C=N\n1c(-c2ccc(Cl)cc2)n[nH]c1=S,89.1*,4.3,-10.8,3.6,-0.326,1.3
CCOC(=O)N1CCC(NC(=O)c2cccn3c(=O)c4cc(Br)ccc4nc23)CC1,58.9,-0.6,40.1*,-1.1,-0.414,0.7
Cc1ccc(Cl)cc1N1CCN(C(=O)Cn2ccc3ccccc3c2=O)CC1,65.9,1.5,-6.2,-13.6,-0.429,-0.3
O=C1NN(c2ccc(F)cc2)C(=O)/C1=C/c1cccs1,2.0,13.2,-9.6,5.2,-0.0676,10.4
Cc1ccc([N+](=O)[O-])cc1Nc1nc(N2CCCC2)nc(N2CCCC2)n1,/,-4.3,8.3,-2.5,/,0.6
CC(=C/c1ccco1)/C=N/NC(=O)CSc1nnc(SCc2ccc(C)cc2)s1,80.3*,-3.0,-1.2,-0.8,-0.105,3.6
COc1cc(NC(=O)COc2cc3oc(=O)cc(C)c3cc2Cl)cc(OC)c1OC,/,-4.8,-9.5,46.1*,/,1.2
CC(=O)c1cc(C#N)c(N2CCOCC2)nc1C,13.7,2.7,5.6,-11.9,-0.311,-0.6
C=CC[n+]1c(-c2ccc(C)cc2)csc1Nc1ccc(NC(C)=O)cc1,84.9*,/,-4.2,-5.5,-0.606,/
CC1(C)Cc2ccccc2C(/C(=N\Nc2cccc(Cl)c2)C(N)=O)=N1,86.6*,-4.2,11.0,10.0,1.09,0.4
Cc1cc(-c2nc3ncccc3o2)ccc1NC(=S)NC(=O)C(C)C,-33.4,-1.0,-5.6,61.9*,2.15,-1.0
CCn1c2c(c3cc(Br)ccc31)CCC/C2=N\O,89.6*,0.4,-27.0,9.3,-1.22,-2.0
CC(C)[C@H](NC(=O)N1CC(=O)Nc2ccccc21)C(=O)N1CCC[C@@H]1C(=O)O,/,1.5,7.7,0.1,/,1.4
COc1ccc(NC(=O)c2ccco2)cc1N,70.0*,1.7,-8.7,-0.2,-1.19,4.4
CCOC(=O)C1C(C(=O)OC)=C(C(=O)OC)c2ccccc2N1S(=O)(=O)C(F)(F)F (stereo unspecified),/,1.6,/,3.1,/,1.6
CCOC(=O)CSc1nc2ccc(NC(C)=O)cc2s1,90.0*,-1.4,1.7,24.1,0.939,0.6
O=C(Nc1nnc(Cc2ccc([N+](=O)[O-])cc2)s1)Nc1ccccc1F,74.5*,2.5,-10.6,-1.1,-1.26,-1.1
CCCOC(=O)c1ccc(NC(=O)c2ccoc2C)cc1,52.4,5.7,-6.0,2.6,-0.422,3.5
SMILES,CHOP inhibitor,XBP1 UPR activ,p-CIP stab down,Beta2AR agonist,Dynein cargo inh,CHOP UPR activ
CCN(c1ccccc1)c1ncnc2c1cnn2-c1ccccc1,79.5*,2.8,-19.1,-3.1,-0.233,3.9
O=C1C(F)=CC(COC(c2ccccc2)(c2ccccc2)c2ccccc2)OC1n1cc(F)c(=O)[nH]c1=O (stereo unspecified),/,/,/,87.2*,/,/
O=C1/C(=C/C=C/c2ccccc2)Oc2c1ccc(O)c2CN1CCN(CCO)CC1,-0.4,0.5,-16.2,-0.3,-1.34,0.4
CCOc1ccc2nc(SCC(=O)NC3CC3)sc2c1,/,-0.7,4.5,7.8,/,2.3
CCCCN=Cc1c(C)[nH]n(-c2ccccc2)c1=S,43.4,6.8,-9.3,-5.7,-0.99,-0.6
Cc1c(C=O)c2ccccn2c1C(=O)c1ccccc1,72.0*,1.2,-13.2,-30.9,-0.487,-2.4
COc1ccc(OC)c2c1C(=O)C(Cl)=C(Cl)C2=O,106.1*,-10.6,-28.6,97.3*,-5.38*,-7.7
COc1ccc(N2C(=O)C3NN=C(C(=O)OCc4ccccc4)C3C2=O)cc1 (stereo unspecified),10.8,-0.3,-17.1,-6.8,0.466,0.3
CCCOC(=O)c1ccc(-c2c(C)noc2-c2ccc(OC)cc2O)o1,92.9*,-1.1,-19.0,-6.2,1.4,-2.4
CCc1nc2sc3c(c2c(=O)o1)CCCC3,26.5,-3.0,-2.5,-4.3,-1.51,-0.9
CCOC(=O)c1cnc(-n2nc(C)cc2C)nc1Nc1ccc(OC)cc1,-66.8,17.7,-1.3,-13.9,-1.4,29.6
NC(=O)C1CCCN(C(=O)CN2C(=O)NC(c3ccccc3)(c3ccccc3)C2=O)C1 (stereo unspecified),/,-3.7,/,1.1,/,-1.5
Cc1c(/C=N\NC(=O)C2COc3ccc(C(C)(C)C)cc3O2)c2ccccc2n1C (stereo unspecified),75.6*,0.3,-0.9,11.7,-0.546,5.1
O=C(CCCOc1ccccc1)N1CCN(c2ccccc2)CC1,-37.0,-1.0,2.5,-2.5,-0.608,4.5
COc1ccccc1NC(=S)NC1CCC(CC2CCC(NC(=S)Nc3ccccc3OC)CC2)CC1 (stereo unspecified),5.4,-0.8,5.5,3.3,0.334,2.2
CC(=O)COc1ccc2c(-c3cccc([N+](=O)[O-])c3)cc(=O)oc2c1,5.8,-0.3,-1.8,-9.8,-0.344,0.2
O=S(=O)(Nc1cccc(CCc2ccccn2)c1)c1ccc2ccccc2c1,84.0*,/,-16.9,-7.8,0.841,/
CC(C)(C)c1nc(N2CCN(C(=O)c3ccco3)CC2)c2nnn(Cc3ccccc3)c2n1,76.5*,-0.8,-20.8,6.0,0.378,0.4
Clc1ccc(Cn2ncc3c(NCc4ccccc4)ncnc32)c(Cl)c1,81.0*,3.0,2.8,/,-0.235,0.0
N#CCCn1cc(/C=C2\NC(=S)N(c3ccccc3)C2=O)c(-c2ccc(F)cc2)n1,79.2*,-2.5,-14.7,8.0,0.201,2.8
COc1ccc(Cc2nnc(NC(=O)C3CC(=O)N(CCc4ccc(F)cc4)C3)s2)cc1OC (stereo unspecified),/,-0.4,-7.7,13.6,/,2.8
Cc1ccc(NC(=O)c2cnccn2)c(Br)c1,/,3.7,8.6,2.9,/,1.7
